According to article PMC5532717 (ACS Central Science, 2017):

How the values were obtained:
Assay type in all cases: biochemical
GBA2 = biological target: T1, GBA2 (Homo sapiens, UniProt Q9HCG7); test: Competitive ABPP against β-glucosidase probe 14, GBA2+ HEK293T lysate; details: 5 from 30 to 0 μM, 1 h at 37 °C, pH 5.8
T1 sequence (Q9HCG7 1-927): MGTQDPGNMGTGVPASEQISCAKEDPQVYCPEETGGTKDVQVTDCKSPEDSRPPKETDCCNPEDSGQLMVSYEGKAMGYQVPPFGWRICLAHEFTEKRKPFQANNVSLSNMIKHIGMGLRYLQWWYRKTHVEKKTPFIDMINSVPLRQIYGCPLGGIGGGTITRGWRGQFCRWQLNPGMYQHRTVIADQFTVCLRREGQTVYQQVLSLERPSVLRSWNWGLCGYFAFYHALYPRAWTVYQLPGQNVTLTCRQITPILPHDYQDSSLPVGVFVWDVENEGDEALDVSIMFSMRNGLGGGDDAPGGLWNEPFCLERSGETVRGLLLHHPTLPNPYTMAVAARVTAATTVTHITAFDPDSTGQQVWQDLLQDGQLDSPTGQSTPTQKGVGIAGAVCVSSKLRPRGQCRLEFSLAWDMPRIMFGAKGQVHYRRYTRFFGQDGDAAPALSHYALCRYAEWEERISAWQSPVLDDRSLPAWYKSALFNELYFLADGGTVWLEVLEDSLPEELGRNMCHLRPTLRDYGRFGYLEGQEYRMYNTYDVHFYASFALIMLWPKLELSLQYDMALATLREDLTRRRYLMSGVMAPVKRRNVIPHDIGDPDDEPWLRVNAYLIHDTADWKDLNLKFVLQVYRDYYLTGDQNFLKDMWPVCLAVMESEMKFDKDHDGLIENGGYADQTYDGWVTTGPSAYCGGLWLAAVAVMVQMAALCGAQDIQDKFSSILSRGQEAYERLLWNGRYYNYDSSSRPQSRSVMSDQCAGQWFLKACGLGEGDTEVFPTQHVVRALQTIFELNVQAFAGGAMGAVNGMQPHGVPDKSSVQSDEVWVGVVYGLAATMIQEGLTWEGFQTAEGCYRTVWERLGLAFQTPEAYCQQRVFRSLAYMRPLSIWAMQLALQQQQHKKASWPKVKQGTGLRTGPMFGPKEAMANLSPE

GBA3 = biological target: T2, GBA3 (Homo sapiens, UniProt Q9H227); test: Competitive ABPP against β-glucosidase probe 14, GBA3+ HEK293T lysate; details: 5 from 30 to 0 μM, 1 h at 37 °C, pH 6.0
T2 sequence (Q9H227 1-469): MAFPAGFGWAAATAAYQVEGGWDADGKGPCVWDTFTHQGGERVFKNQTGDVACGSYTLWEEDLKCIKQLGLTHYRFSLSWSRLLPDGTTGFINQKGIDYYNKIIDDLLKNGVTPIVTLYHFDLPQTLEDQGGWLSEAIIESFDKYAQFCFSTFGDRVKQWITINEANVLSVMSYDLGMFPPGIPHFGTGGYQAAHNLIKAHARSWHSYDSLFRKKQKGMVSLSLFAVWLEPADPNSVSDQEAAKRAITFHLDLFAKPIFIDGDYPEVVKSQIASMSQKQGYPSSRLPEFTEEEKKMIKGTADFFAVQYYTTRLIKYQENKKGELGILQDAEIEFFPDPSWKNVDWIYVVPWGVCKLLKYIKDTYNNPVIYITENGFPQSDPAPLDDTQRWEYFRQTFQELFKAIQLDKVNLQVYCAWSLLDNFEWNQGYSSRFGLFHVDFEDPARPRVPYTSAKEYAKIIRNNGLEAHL

sucrase-isomaltase (SIS) = sucrase-isomaltase (SIS) (Mus musculus, UniProt B5THE3); test: Competitive ABPP against probe 13 in mouse gastrointestinal lysate; details: mouse intestine lysate, 1 h at 37 °C
In short: (§1)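 Mixed mouse duodenum, jejunum and ileum homogenates were made in 25 mM potassium phosphate pH 6.5 with protease inhibitors (40 μg protein). Held 5 min on ice in McIlvaine buffer pH 4 or 7. Incubated 1 h at 37 °C with test compound (final 150 to 0.005 μM, plus 0), then probe 13 for 30 min at 37 °C. Boiled in Laemmli buffer, 10% SDS–PAGE, Cy5 fluorescence scan.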

[1] = system: maltase-glycoamylase (MGAM); test: as above; details: mouse intestine lysate, 1 h at 37 °C
In short: as §1

GAA = GAA (Mus musculus, UniProt P70699); test: as above; details: mouse intestine lysate, 1 h at 37 °C
In short: as §1

[2] = biological target: T3, lactase-phlorizin hydrolase (LPH) (Mus musculus, UniProt F8VPT3); test: as above; details: mouse intestine lysate, 1 h at 37 °C
T3 sequence (F8VPT3 869-1931 limits assumed): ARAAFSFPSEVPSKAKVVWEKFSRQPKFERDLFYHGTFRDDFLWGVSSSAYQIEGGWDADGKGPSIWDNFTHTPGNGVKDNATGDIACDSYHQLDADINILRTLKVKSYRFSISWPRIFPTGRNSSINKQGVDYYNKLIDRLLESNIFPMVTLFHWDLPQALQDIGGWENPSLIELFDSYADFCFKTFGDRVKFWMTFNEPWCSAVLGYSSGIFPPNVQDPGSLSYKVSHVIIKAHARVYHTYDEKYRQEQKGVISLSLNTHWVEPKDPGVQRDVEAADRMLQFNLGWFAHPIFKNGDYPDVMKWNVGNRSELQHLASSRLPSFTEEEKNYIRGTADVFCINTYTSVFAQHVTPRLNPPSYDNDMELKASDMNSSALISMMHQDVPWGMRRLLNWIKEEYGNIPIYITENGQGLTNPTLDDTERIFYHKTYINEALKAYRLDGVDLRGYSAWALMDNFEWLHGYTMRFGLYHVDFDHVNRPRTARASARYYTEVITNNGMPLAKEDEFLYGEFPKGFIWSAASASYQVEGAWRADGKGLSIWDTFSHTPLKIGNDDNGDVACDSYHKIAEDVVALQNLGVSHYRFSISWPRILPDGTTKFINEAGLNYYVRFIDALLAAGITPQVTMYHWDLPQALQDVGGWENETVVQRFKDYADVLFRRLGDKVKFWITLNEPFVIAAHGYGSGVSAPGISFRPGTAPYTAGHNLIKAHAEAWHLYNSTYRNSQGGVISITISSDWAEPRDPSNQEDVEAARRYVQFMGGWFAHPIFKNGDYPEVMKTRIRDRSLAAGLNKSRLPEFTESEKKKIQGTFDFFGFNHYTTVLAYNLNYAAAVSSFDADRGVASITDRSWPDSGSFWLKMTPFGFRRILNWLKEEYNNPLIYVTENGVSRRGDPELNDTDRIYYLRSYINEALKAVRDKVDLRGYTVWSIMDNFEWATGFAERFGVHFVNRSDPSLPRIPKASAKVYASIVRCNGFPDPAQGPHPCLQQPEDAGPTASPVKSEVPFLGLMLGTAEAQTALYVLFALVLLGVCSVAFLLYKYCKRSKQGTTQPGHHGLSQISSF
In short: as §1

GAA, sequence (P70699 70-953): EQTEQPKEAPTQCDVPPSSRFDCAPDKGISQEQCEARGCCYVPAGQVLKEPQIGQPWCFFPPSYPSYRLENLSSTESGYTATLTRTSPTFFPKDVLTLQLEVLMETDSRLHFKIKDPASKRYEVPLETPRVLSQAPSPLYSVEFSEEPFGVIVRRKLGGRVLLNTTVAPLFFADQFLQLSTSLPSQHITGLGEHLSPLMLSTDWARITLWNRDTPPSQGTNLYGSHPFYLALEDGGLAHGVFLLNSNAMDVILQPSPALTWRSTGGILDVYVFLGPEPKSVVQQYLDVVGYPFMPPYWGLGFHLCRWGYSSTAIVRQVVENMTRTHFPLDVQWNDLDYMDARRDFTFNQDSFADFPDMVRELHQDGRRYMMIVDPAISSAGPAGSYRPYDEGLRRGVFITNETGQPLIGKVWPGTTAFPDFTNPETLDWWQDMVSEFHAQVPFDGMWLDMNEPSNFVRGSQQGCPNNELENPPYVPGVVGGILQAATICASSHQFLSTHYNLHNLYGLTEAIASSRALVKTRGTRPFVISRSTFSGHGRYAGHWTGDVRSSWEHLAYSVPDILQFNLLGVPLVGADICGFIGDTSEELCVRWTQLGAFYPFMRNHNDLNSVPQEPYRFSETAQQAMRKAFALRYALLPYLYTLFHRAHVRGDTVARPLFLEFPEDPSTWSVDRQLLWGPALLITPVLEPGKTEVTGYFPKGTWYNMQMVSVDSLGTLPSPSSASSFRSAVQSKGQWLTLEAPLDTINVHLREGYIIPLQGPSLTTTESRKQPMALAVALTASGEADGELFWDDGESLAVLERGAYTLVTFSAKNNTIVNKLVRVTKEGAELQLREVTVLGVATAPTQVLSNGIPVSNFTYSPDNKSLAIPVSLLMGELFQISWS
sucrase-isomaltase (SIS), sequence (B5THE3 1-1818): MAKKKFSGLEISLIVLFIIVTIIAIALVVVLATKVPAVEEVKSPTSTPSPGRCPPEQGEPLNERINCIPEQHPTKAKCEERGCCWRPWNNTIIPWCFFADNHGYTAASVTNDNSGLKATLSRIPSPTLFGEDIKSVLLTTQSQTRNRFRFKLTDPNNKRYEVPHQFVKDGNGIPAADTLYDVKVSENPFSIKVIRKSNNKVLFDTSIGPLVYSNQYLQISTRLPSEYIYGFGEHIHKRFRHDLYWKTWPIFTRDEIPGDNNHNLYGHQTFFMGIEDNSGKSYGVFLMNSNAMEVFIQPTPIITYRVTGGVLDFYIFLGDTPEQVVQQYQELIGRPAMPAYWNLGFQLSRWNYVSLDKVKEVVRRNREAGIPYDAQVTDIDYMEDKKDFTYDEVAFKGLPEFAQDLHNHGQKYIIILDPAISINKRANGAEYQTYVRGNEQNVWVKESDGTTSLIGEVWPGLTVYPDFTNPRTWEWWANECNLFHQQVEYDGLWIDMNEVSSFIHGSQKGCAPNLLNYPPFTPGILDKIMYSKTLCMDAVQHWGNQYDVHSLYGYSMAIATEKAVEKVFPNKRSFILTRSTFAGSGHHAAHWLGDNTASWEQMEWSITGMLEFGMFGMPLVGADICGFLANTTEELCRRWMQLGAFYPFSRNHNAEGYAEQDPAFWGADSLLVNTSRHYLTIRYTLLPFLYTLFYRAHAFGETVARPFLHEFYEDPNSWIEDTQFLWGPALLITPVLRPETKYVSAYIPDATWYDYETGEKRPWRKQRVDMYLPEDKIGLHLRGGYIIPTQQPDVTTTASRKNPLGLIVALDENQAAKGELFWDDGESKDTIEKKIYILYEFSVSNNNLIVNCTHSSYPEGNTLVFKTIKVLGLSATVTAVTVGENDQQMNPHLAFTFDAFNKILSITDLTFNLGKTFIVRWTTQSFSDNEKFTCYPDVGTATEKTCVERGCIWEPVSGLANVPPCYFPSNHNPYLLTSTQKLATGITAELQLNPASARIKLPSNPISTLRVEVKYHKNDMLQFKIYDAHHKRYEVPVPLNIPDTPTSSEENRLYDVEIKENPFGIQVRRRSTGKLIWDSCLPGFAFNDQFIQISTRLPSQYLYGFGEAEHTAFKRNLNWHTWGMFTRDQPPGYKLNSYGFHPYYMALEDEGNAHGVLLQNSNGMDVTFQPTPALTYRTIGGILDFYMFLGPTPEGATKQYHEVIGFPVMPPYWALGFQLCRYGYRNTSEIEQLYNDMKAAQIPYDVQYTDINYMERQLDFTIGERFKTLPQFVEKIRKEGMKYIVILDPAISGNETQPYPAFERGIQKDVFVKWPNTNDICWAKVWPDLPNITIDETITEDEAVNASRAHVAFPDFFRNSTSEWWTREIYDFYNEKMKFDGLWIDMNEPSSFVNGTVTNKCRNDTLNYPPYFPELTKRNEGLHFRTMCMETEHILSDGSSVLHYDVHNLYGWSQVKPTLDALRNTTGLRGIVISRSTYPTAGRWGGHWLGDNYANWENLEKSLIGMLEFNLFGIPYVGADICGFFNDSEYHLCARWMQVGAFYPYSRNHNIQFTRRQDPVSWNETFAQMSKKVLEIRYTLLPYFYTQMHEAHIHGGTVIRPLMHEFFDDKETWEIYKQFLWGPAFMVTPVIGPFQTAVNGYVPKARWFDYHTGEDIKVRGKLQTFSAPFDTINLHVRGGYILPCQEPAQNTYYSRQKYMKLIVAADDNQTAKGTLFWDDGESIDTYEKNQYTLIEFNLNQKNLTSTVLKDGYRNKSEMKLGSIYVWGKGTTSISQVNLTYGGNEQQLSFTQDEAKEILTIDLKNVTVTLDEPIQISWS

inhibition of probe 14 labeling of GBA2 (GBA2): no inhibition
inhibition of probe 14 labeling of GBA3 (GBA3): no inhibition
inhibition of probe 13 labeling of SIS (sucrase-isomaltase (SIS)): inhibited
inhibition of probe 13 labeling of MGAM [1]: inhibited
inhibition of probe 13 labeling of GAA (GAA): inhibited
competition of off-target probe 13 labeling of LPH [2]: not outcompeted
Compound: O=S1(=O)O[C@@H]2[C@H](O)[C@@H](O)[C@H](O)[C@@H](CO)[C@@H]2O1 [Compound 5, 1,6-epi-cyclophellitol cyclosulfate]
